Assay results as given in ChEMBL document CHEMBL2346534, “Design, synthesis and in vitro anti-proliferative activity of 4,6-quinazolinediamines as potent EGFR-TK inhibitors” (Eur J Med Chem, 2013).

Assays:
Format in all cases: functional
UO-31 = assay: Cytotoxicity against human UO31 cells after 48 hrs by SRB assay; conditions: UO-31, 48 h
How it was run: (§1)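 NCI 60 five-dose screen. Cells in RPMI 1640 with 5% FBS and 2 mM L-glutamine, plated at 5000–40,000 cells/well by doubling time, pre-incubated 24 h at 37 °C, 5% CO2. Time-zero plates TCA-fixed at drug addition. Final concentrations 0.01, 0.1, 1, 10 and 100 µM (DMSO stock), 48 h exposure. TCA fixation, 0.4% SRB stain, absorbance 515 nm. GI50 from [(Ti−Tz)/(C−Tz)]×100 = 50.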

Hs-578T = assay: Cytotoxicity against human Hs578T cells after 48 hrs by SRB assay
How it was run: (§2)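 NCI 60-panel five-dose screen. Cells in RPMI 1640 with 5% FBS and 2 mM L-glutamine, plated at 5000–40,000 cells/well by doubling time, preincubated 24 h at 37 °C/5% CO2. Drug from DMSO stock added at 0.01, 0.1, 1, 10 and 100 µM, then 48 h. TCA fixation, SRB stain, absorbance at 515 nm, time-zero plates included. GI50 = 50% reduction in net protein increase versus control.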

OVCAR-3 = assay: Cytotoxicity against human OVCAR3 cells after 48 hrs by SRB assay; conditions: OVCAR-3, 48 h
How it was run: (§3)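 NCI 60-panel five-dose screen. Cells in RPMI 1640 with 5% FBS and 2 mM L-glutamine are plated at 5000–40,000 cells/well by doubling time and preincubated 24 h at 37 °C in 5% CO2. Drug in DMSO is tested at 0.01, 0.1, 1, 10 and 100 μM for 48 h. Cells are TCA-fixed, stained with SRB and read at 515 nm. GI50 is the concentration giving 50% reduction in net protein increase relative to time-zero and control plates.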

T47D = assay: Cytotoxicity against human T47D cells after 48 hrs by SRB assay; how it was run: as §1
SK-MEL-5 = assay: Cytotoxicity against human SK-MEL-5 cells after 48 hrs by SRB assay; conditions: SK-MEL-5, 48 h; how it was run: as §3
OVCAR-8 = assay: Cytotoxicity against human OVCAR8 cells after 48 hrs by SRB assay; conditions: OVCAR-8, 48 h; how it was run: as §3
[1] = Cytotoxicity against human NCI-ADR-RES cells after 48 hrs by SRB assay; how it was run: as §3
SF-539 = assay: Cytotoxicity against human SF539 cells after 48 hrs by SRB assay; conditions: SF-539, 48 h; how it was run: as §3
Malme-3M = assay: Cytotoxicity against human MALME-3M cells after 48 hrs by SRB assay; how it was run: as §2
MCF7 = assay: Cytotoxicity against human MCF7 cells after 48 hrs by SRB assay; conditions: MCF7, 48 h; how it was run: as §2
786-0 = assay: Cytotoxicity against human 786-0 cells after 48 hrs by SRB assay; conditions: 786-0, 48 h; how it was run: as §2
BT-549 = assay: Cytotoxicity against human BT549 cells after 48 hrs by SRB assay; conditions: BT-549, 48 h; how it was run: as §2
DU-145 = assay: Cytotoxicity against human DU145 cells after 48 hrs by SRB assay; conditions: DU-145, 48 h; how it was run: as §2
LOX IMVI = assay: Cytotoxicity against human LOXIMVI cells after 48 hrs by SRB assay; how it was run: as §2
SN12C = assay: Cytotoxicity against human SN12C cells after 48 hrs by SRB assay; how it was run: as §3
HL-60(TB) = assay: Cytotoxicity against human HL-60(TB) cells after 48 hrs by SRB assay; conditions: HL-60, 48 h
How it was run: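 NCI 60-panel five-dose screen. Cells were grown in RPMI 1640 with 5% FBS and 2 mM L-glutamine and preincubated 24 h before dosing. Compound from DMSO stock was given at five 10-fold concentrations for 48 h at 37 °C, 5% CO2. Suspension cells were fixed with TCA (final 16%), SRB-stained, and read at 515 nm. GI50, TGI and LC50 came from time-zero, control and treated absorbances.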

MOLT-4 = assay: Cytotoxicity against human MOLT4 cells after 48 hrs by SRB assay; conditions: MOLT-4, 48 h; how it was run: as §3
HT-29 = assay: Cytotoxicity against human HT-29 cells after 48 hrs by SRB assay; conditions: HT-29, 48 h; how it was run: as §2
SF-295 = assay: Cytotoxicity against human SF295 cells after 48 hrs by SRB assay; conditions: SF-295, 48 h; how it was run: as §3
HCT-15 = assay: Cytotoxicity against human HCT15 cells after 48 hrs by SRB assay; conditions: HCT-15, 48 h; how it was run: as §2
SNB-75 = assay: Cytotoxicity against human SNB75 cells after 48 hrs by SRB assay; conditions: SNB-75, 48 h; how it was run: as §3
ACHN = assay: Cytotoxicity against human ACHN cells after 48 hrs by SRB assay; how it was run: as §2
PC-3 = assay: Cytotoxicity against human PC3 cells after 48 hrs by SRB assay; conditions: PC-3, 48 h; how it was run: as §3
RXF 393 = assay: Cytotoxicity against human RXF393 cells after 48 hrs by SRB assay; conditions: RXF 393, 48 h; how it was run: as §3
U-251 = assay: Cytotoxicity against human U251 cells after 48 hrs by SRB assay; conditions: U-251, 48 h; how it was run: as §1
M14 = assay: Cytotoxicity against human M14 cells after 48 hrs by SRB assay; conditions: M14, 48 h; how it was run: as §2
[2] = read-out: LC50 (the source's name)

NC(=O)Nc1ccc2ncnc(Nc3ccc(Cl)cc3)c2c1
GI50 (UO-31): 4.22 µM | TGI (UO-31): 43 µM | CC50 (UO-31; [2]): > 100 µM | GI50 (Hs-578T): 14.8 µM | TGI (Hs-578T): 55.9 µM | CC50 (Hs-578T; [2]): > 100 µM | GI50 (OVCAR-3): 8.36 µM | TGI (OVCAR-3): 69.5 µM | CC50 (OVCAR-3; [2]): > 100 µM | GI50 (T47D): 6.47 µM | TGI (T47D): 72.3 µM | CC50 (T47D; [2]): > 100 µM | GI50 (SK-MEL-5): 13.5 µM | TGI (SK-MEL-5): 30.7 µM | CC50 (SK-MEL-5; [2]): 70.1 µM | GI50 (OVCAR-8): 21.7 µM | TGI (OVCAR-8): > 100 µM | CC50 (OVCAR-8; [2]): > 100 µM | GI50 [1]: 19.5 µM | TGI [1]: > 100 µM | CC50 [1, 2]: > 100 µM | GI50 (SF-539): 25.5 µM | TGI (SF-539): > 100 µM | CC50 (SF-539; [2]): > 100 µM | GI50 (Malme-3M): 22 µM | TGI (Malme-3M): 60.7 µM | CC50 (Malme-3M; [2]): > 100 µM | GI50 (MCF7): 26.2 µM | TGI (MCF7): > 100 µM | CC50 (MCF7; [2]): > 100 µM | GI50 (786-0): 20.7 µM | TGI (786-0): 88.9 µM | CC50 (786-0; [2]): > 100 µM | GI50 (BT-549): 18.2 µM | TGI (BT-549): 79.3 µM | CC50 (BT-549; [2]): > 100 µM | GI50 (DU-145): 2.72 µM | TGI (DU-145): > 100 µM | CC50 (DU-145; [2]): > 100 µM | GI50 (LOX IMVI): 19.3 µM | TGI (LOX IMVI): 68.7 µM | CC50 (LOX IMVI; [2]): > 100 µM | GI50 (SN12C): 11.1 µM | TGI (SN12C): 50 µM | CC50 (SN12C; [2]): > 100 µM | GI50 (HL-60(TB)): 24.4 µM | TGI (HL-60(TB)): 69.8 µM | CC50 (HL-60(TB); [2]): > 100 µM | GI50 (MOLT-4): 18.1 µM | TGI (MOLT-4): 87.1 µM | CC50 (MOLT-4; [2]): > 100 µM | GI50 (HT-29): 24 µM | TGI (HT-29): > 100 µM | CC50 (HT-29; [2]): > 100 µM | GI50 (SF-295): 14.8 µM | TGI (SF-295): 45.5 µM | CC50 (SF-295; [2]): > 100 µM | GI50 (HCT-15): 17.8 µM | TGI (HCT-15): > 100 µM | CC50 (HCT-15; [2]): > 100 µM | GI50 (SNB-75): 3.36 µM | TGI (SNB-75): 47 µM | CC50 (SNB-75; [2]): > 100 µM | GI50 (ACHN): 1.47 µM | TGI (ACHN): 35.8 µM | CC50 (ACHN; [2]): > 100 µM | GI50 (PC-3): 16.7 µM | TGI (PC-3): 92.5 µM | CC50 (PC-3; [2]): > 100 µM | GI50 (RXF 393): 15.1 µM | TGI (RXF 393): 75.9 µM | CC50 (RXF 393; [2]): > 100 µM | GI50 (U-251): 23.9 µM | TGI (U-251): > 100 µM | CC50 (U-251; [2]): > 100 µM | GI50 (M14): 25 µM | TGI (M14): 76 µM | CC50 (M14; [2]): > 100 µM
